Test results as given in article PMC6307981 (Journal of Pharmaceutical Sciences, 2019).

How the values were obtained:
[1] = Metabolic stability in human liver microsomes; type: in vitro ADME
Outline: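 Incubated with 0.5 mg/mL human liver microsomes at 1 μM compound in 100 mM KPO4, pH 7.4, started with 1 mM NADPH. Aliquots at 0, 5, 10, 20, 40 and 60 min quenched in cold acetonitrile. Parent remaining measured by LC-MS/MS.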

[2] = Equilibrium solubility of the crystalline compounds; type: physicochemical; details: 37°C, >24 h, mean ± s.d., n = 3, LLOQ 1 μg/mL
Outline: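 Excess crystalline solid (2-3 mg per 1 mL) in water held at 37°C for >24 h. Supernatant cleared by centrifugation at 30,279 × g for ≥20 min, then quantified by HPLC-UV: isocratic C18 column at 50°C, acetonitrile/water 80:20 or 70:30 depending on compound, 1 mL/min, detection at 280 nm, calibration against acetonitrile standards.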

[3] = type: in vivo, rats (male; Sprague-Dawley); details: rat
Outline: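 Male Sprague-Dawley rats, lightly isoflurane-anaesthetised, got 250 μL dosing solution intratracheally by catheter to the tracheal bifurcation at 0.067, 0.12 or 0.28 mg/kg. Plasma, lung and, in one study, BAL sampled to 24 or 48 h and assayed by LC-MS. Four-compartment model with central lung fixed at 2 g and BAL plus lung summed. M3 used for <LLOQ data; VPC; apparent parameters scaled to 0.3 kg.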

[4] = from human liver microsomes data
[5] = intratracheal, apparent parameter of final model, scaled to 0.3 kg
[6] = intratracheal, final model, scaled to 0.3 kg

CCCCCCCCCc1nc2cc(Cl)ccc2c(=O)n1N [SEN001, 3-amino-7-chloro-2-nonylquinazolin-4(3H)-one]
CLH (hepatic clearance) [1, 4]: 747.9 mL/min | EH (hepatic extraction ratio) [1, 4]: 0.50 | CLint (intrinsic clearance) ([1]; human liver microsomes, 1 μM compound): 1491.7 mL/min | half-life at 1 μM ([1]; human, liver microsomes, pH 7.4): 54.4 min | Solubility in water [2]: <LLOQ | Time of distribution equilibrium (lung, BAL, plasma) ([3]; intratracheal 0.067 mg/kg): 2 h | CLC, clearance central [3, 5]: 0.0745 L/h | CLLP, clearance lung to plasma [3, 5]: 0.0175 L/h | VC, volume of distribution central [3, 5]: 0.0855 L | FBAL, fraction in BAL ([3]; intratracheal, final model (Table 5)): 0.980% | QL, intercompartmental clearance lung [3, 6]: 0.00596 L/h | VLP, volume of distribution deep lung [3, 6]: 0.0582 L
